# From ChEMBL document CHEMBL1124850, “Synthesis and antibacterial activity of thiazolo-, oxazolo-, and imidazolo[3,2-a][1,8]naphthyridinecarboxylic acids” (J Med Chem, 1990)
# Legend:
# [1] = test system: Klebsiella aerogenes; experiment: Activity against Enterobacter aerogenes (ATCC 13048); type: functional
# Method in brief: (§1)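 Agar dilution MIC: serial 2-fold dilutions in Mueller-Hinton agar, inoculum about 10^6 CFU/mL, incubated at 37 °C for 18 h. The MIC is the lowest concentration that prevents visible bacterial growth.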
# [2] = test system: Staphylococcus epidermidis; experiment: Activity against Staphylococcus epidermidis (IAM 1296); type: functional; method in brief: as §1
# [3] = test system: Staphylococcus aureus; experiment: Activity against Staphylococcus aureus (FDA207PJC-1); type: functional; method in brief: as §1
# [4] = test system: Escherichia coli; experiment: Activity against Escherichia coli (K-12 C600); type: functional; method in brief: as §1
# [5] = test system: Staphylococcus aureus; experiment: Activity against Staphylococcus aureus (IID 803); type: functional; method in brief: as §1
# [6] = test system: Acinetobacter calcoaceticus; experiment: Activity against Acinetobacter calcoaceticus (AC54); type: functional; method in brief: as §1
# [7] = test system: Pseudomonas aeruginosa; experiment: Activity against Pseudomonas aeruginosa (E-2); type: functional; method in brief: as §1
# [8] = test system: Enterococcus faecalis; experiment: Activity against Streptococcus faecalis (IID 682); type: functional; method in brief: as §1
# [9] = test system: Klebsiella pneumoniae; experiment: Activity against Klebsiella pneumoniae (PCI-602); type: functional; method in brief: as §1
# [10] = test system: Bacillus subtilis; experiment: Activity against Bacillus subtilis (ATCC 6633); type: functional; method in brief: as §1
# [11] = test system: Nucleic Acid; experiment: Inhibitory effect on DNA gyrase supercoiling activity from Escherichia coli K-12 C600; type: functional
# [12] = test system: Escherichia coli; experiment: Activity against Escherichia coli (KC-14); type: functional; method in brief: as §1
# [13] = test system: Burkholderia cepacia; experiment: Activity against Pseudomonas cepacia (IID-1341); type: functional; method in brief: as §1
# [14] = test system: Pseudomonas cepacia (Burkholderia cepacia); experiment: Activity against Pseudomonas cepacia (IID-1341)
MIC [1] [µg/mL],MIC [2] [µg/mL],MIC [3] [µg/mL],MIC [4] [µg/mL],MIC [5] [µg/mL],MIC [6] [µg/mL],MIC [7] [µg/mL],MIC [8] [µg/mL],MIC [9] [µg/mL],MIC [10] [µg/mL],IC50 [11] [µg/mL],MIC [12] [µg/mL],MIC [13] [µg/mL],MIC [14] [µg/mL],Compound
0.2,1.56,0.39,0.2,0.39,0.39,1.56,6.25,0.05,0.1,0.52,0.2,3.13,–,CN1CCN(c2nc3c(cc2F)c(=O)c(C(=O)O)c2n3CCS2)CC1
0.2,3.13,0.78,0.2,0.78,3.13,1.56,3.13,0.1,0.2,–,0.2,6.25,–,CCn1cc(C(=O)O)c(=O)c2cc(F)c(N3CCNCC3)nc21 [ENOXACIN]
50,100,100,50,100,100,100,100,6.25,25,> 25,50,100,–,CN1CCN(c2nc3c(cc2F)c(=O)c(C(=O)O)c2n3CCN2C)CC1
6.25,> 25,12.5,12.5,12.5,> 25,> 25,> 25,0.78,3.13,6.11,6.25,–,> 25,CC1COc2c(C(=O)O)c(=O)c3cc(F)c(N4CCN(C)CC4)nc3n21 (centres undefined)

Compound,MIC [1] [µg/mL],MIC [2] [µg/mL],MIC [3] [µg/mL],MIC [4] [µg/mL],MIC [5] [µg/mL],MIC [6] [µg/mL],MIC [7] [µg/mL],MIC [8] [µg/mL],MIC [9] [µg/mL],MIC [10] [µg/mL],IC50 [11] [µg/mL],MIC [12] [µg/mL],MIC [13] [µg/mL],MIC [14] [µg/mL]
CC1COc2c(N3CCN(C)CC3)c(F)cc3c(=O)c(C(=O)O)cn1c23 (centres undefined) [OFLOXACIN],0.1,0.78,0.39,0.2,0.39,0.39,1.56,1.56,0.05,0.1,0.59,0.1,6.25,–
